This note sets out measurements from ChEMBL document CHEMBL1122515, “Structure-activity relationship of the ficin hydrolysis of phenyl hippurates. Comparison with papain, actinidin, and bromelain” (J Med Chem, 1984).

Data set [1] is described as follows: The compound was tested and spectral absorbance change (Δε) was evaluated.
The nature of data set [2]: Michaelis constant (Km), determined by Ficin hydrolysis at pH 6, 25 degrees Centigrade. As to conditions: buffer. The format is ADME. An outline of the steps: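 Ficin stock suspension diluted in 0.03 M NaCl-0.01 M EDTA buffer pH 6, activated ~2 h by saturation with 4-thiocresol, then diluted again in the same buffer. Ester hydrolysis followed spectrophotometrically at 25 °C, pH 6, in 3.3% acetonitrile-buffer. Initial rates taken at ≥8 substrate concentrations per ester. Km from least-squares fit of a Lineweaver-Burk plot.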

Data set [3] in a line: The compound was tested and optimum wavelength (λmax) was evaluated.
Data set [4] in a line: The compound was tested for optimum wavelength (λmax).

Molecules are shown by their SMILES.

The compound `CC(C)c1ccc(OC(=O)CNC(=O)c2ccccc2)cc1` registered a Δε in data set [1] of 1300 M⁻¹ cm⁻¹. In data set [2], the “Log 1/Km” value was determined as 4.33. Moreover, in data set [3], the λmax stood at 275 nm.

`Cc1cc(C)cc(OC(=O)CNC(=O)c2ccccc2)c1`: the “Log 1/Km” value in data set [2] was 4.54.

Take `NC(=O)c1cccc(OC(=O)CNC(=O)c2ccccc2)c1`: the “Log 1/Km” value in data set [2] is on record as 3.99.

In the case of `COc1cc(OC)cc(OC(=O)CNC(=O)c2ccccc2)c1`, in data set [2], the “Log 1/Km” value turned out to be 4.52.

`O=C(CNC(=O)c1ccccc1)Oc1ccc(Br)cc1`: the Δε in data set [1] is 1090 M⁻¹ cm⁻¹. In addition, in data set [4], the λmax worked out at 280 nm. In addition, in data set [2], the “Log 1/Km” value came out at 4.13.

Turning to `O=C(CNC(=O)c1ccccc1)Oc1ccc(F)cc1`, the “Log 1/Km” value in data set [2] is given as 3.53.

In turn, `CC(=O)c1cccc(OC(=O)CNC(=O)c2ccccc2)c1` came in with a Δε in data set [1] of 1860 M⁻¹ cm⁻¹. In addition, the “Log 1/Km” value in data set [2] was 4.11. The same compound had a λmax in data set [3] of 310 nm.

Turning to `CC(=O)c1ccc(OC(=O)CNC(=O)c2ccccc2)cc1`, in data set [2], the “Log 1/Km” value is 4.3.

In the case of `Nc1cccc(OC(=O)CNC(=O)c2ccccc2)c1`, in data set [2], the “Log 1/Km” value is on record as 3.72.

For the compound `NC(=O)c1ccc(OC(=O)CNC(=O)c2ccccc2)cc1`, the “Log 1/Km” value in data set [2] worked out at 4.17.

As for `O=C(CNC(=O)c1ccccc1)Oc1cccc(Cl)c1`, the “Log 1/Km” value in data set [2] is reported as 4.43.

Turning to `COc1ccc(OC(=O)CNC(=O)c2ccccc2)cc1`, the “Log 1/Km” value in data set [2] amounted to 3.82.

As to `N#Cc1cccc(OC(=O)CNC(=O)c2ccccc2)c1`, the “Log 1/Km” value in data set [2] is given as 4.15.

For `COc1cccc(OC(=O)CNC(=O)c2ccccc2)c1`, the Δε in data set [1] came out at 886 M⁻¹ cm⁻¹. Besides, the “Log 1/Km” value in data set [2] is 4.09. The compound further came in with a λmax in data set [3] of 280 nm.

For `O=C(CNC(=O)c1ccccc1)Oc1cc([N+](=O)[O-])cc([N+](=O)[O-])c1`, the “Log 1/Km” value in data set [2] is given as 4.69.

As to `Cc1cccc(OC(=O)CNC(=O)c2ccccc2)c1`, in data set [2], the “Log 1/Km” value is reported as 4.17.

Regarding `CC(C)(C)c1cccc(OC(=O)CNC(=O)c2ccccc2)c1`, the “Log 1/Km” value in data set [2] stood at 5.14.

For the compound `N#Cc1ccc(OC(=O)CNC(=O)c2ccccc2)cc1`, in data set [2], the “Log 1/Km” value came out at 4.27.

As to `O=C(CNC(=O)c1ccccc1)Oc1cccc(C(F)(F)F)c1`, in data set [2], the “Log 1/Km” value is listed as 4.85.

Consider `O=C(CNC(=O)c1ccccc1)Oc1cccc(F)c1`, for which the “Log 1/Km” value in data set [2] is reported as 3.81.

For `O=C(CNC(=O)c1ccccc1)Oc1ccccc1`, the “Log 1/Km” value in data set [2] was found to be 3.9.

Regarding `O=C(CNC(=O)c1ccccc1)Oc1cc(Cl)cc(Cl)c1`, in data set [2], the “Log 1/Km” value is on record as 4.98.

As to `O=C(CNC(=O)c1ccccc1)Oc1cccc(I)c1`, in data set [2], the “Log 1/Km” value was 4.64.

As to `O=C(CNC(=O)c1ccccc1)Oc1ccc([N+](=O)[O-])cc1`, the “Log 1/Km” value in data set [2] is 4.5.

For `CCc1cc(C)cc(OC(=O)CNC(=O)c2ccccc2)c1`, in data set [2], the “Log 1/Km” value is 4.79.

As for `O=C(CNC(=O)c1ccccc1)Oc1cccc(Br)c1`, in data set [2], the “Log 1/Km” value turned out to be 4.75.

On to `CC(=O)Nc1cccc(OC(=O)CNC(=O)c2ccccc2)c1`, for which the “Log 1/Km” value in data set [2] was 3.74.

With `O=C(CNC(=O)c1ccccc1)Oc1ccc(Cl)cc1`, in data set [2], the “Log 1/Km” value came to 3.91.

`O=C(CNC(=O)c1ccccc1)Oc1cccc([N+](=O)[O-])c1`: the “Log 1/Km” value in data set [2] is given as 4.36.

For `Cc1ccc(OC(=O)CNC(=O)c2ccccc2)cc1`, the “Log 1/Km” value in data set [2] came to 3.82.
